ChEMBL document CHEMBL3046693, “Discovery and characterization of sulfoxaflor, a novel insecticide targeting sap-feeding pests” (J Agric Food Chem, 2011)
In brackets after ≈: the same amount, converted by molar mass. Activity calls are given as the source filed them. No cut-off for these calls is given here.

Columns and labels:
Bemisia tabaci [1] = experiment: Insecticidal activity against rothamsted-resistant Bemisia tabaci Q-biotype R-CHLORAKA (sweet potato whitefly) by leaf disk bioassay; assay type: functional; details: foliar
Bemisia tabaci [2] = experiment: Insecticidal activity against Bemisia tabaci DAS (sweet potato whitefly) lab strain by leaf disk bioassay; assay type: functional; details: foliar
Drosophila melanogaster = experiment: Activation of Drosophila melanogaster nicotinic acetylcholine receptor alpha2 expressed in Xenopus laevis co-expressing chicken nicotinic acetylcholine receptor beta2 subunit by electrophysiology method
Procedure, shortened: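 Drosophila α2 cRNA co-injected with chicken β2 and C. elegans ric-3 chaperone into defolliculated X. laevis oocytes (≤50 nL at 1 ng/nL). Oocytes held singly in ND-96 (pH 7.6) at 18 °C and recorded 1-4 days after injection on an automated oocyte recording system.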

Myzus persicae [3] = experiment: Insecticidal activity against drug resistant Myzus persicae R-4013A (green peach aphid) by leaf disk bioassay; assay type: functional; details: foliar
Bemisia tabaci [4] = experiment: Insecticidal activity against rothamsted-resistant Bemisia tabaci R-4991BT1 (sweet potato whitefly) by leaf disk bioassay; assay type: functional; details: R-4991BT1, foliar
Myzus persicae [5] = experiment: Displacement of [3H]imidacloprid from nicotinic acetylcholine receptor in Myzus persicae (green peach aphid) homogenates by scintillation counting
Procedure, shortened: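 Frozen (-80 °C) aphids homogenized at 4 °C in sucrose/Tris/EDTA/PMSF buffer (pH 7.2), filtered, spun 3500 rpm 15 min then 17500 rpm 20 min (4 °C). Pellet resuspended in 120 mM NaCl, 50 mM Tris (pH 7.4). ~2 nM [3H]IMI, 70 μg protein/well and competitor for 60 min at ~22 °C. Protein-started, filtration-stopped, scintillation-counted; total and filter binding measured.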

Bemisia tabaci [6] = experiment: Insecticidal activity against Bemisia tabaci S-4971BT1 (sweet potato whitefly) by leaf disk bioassay; assay type: functional; details: S-4971BT1, foliar
Bemisia tabaci [7] = experiment: Insecticidal activity against Bemisia tabaci SUD-S (sweet potato whitefly) by leaf disk bioassay; assay type: functional; details: foliar
Bemisia tabaci [8] = experiment: Resistance index, ratio of LC50 for DAS insecticide-resistant Bemisia tabaci B-biotype R-PB (sweet potato whitefly) to LC50 for drug sensitive Bemisia tabaci DAS lab strain; assay type: functional
Bemisia tabaci [9] = experiment: Insecticidal activity against rothamsted-resistant Bemisia tabaci Q-biotype R-4971BT9 (sweet potato whitefly) by leaf disk bioassay; assay type: functional; details: Q-biotype R-4971BT9, foliar
Bemisia tabaci [10] = experiment: Resistance index, ratio of LC50 for drug resistant rothamsted-resistant Bemisia tabaci R-4991BT1 (sweet potato whitefly) to LC50 for DAS-susceptible Bemisia tabaci S-4971BT1; assay type: functional
Bemisia tabaci [11] = experiment: Insecticidal activity against drug sensitive Bemisia tabaci DAS (sweet potato whitefly) lab strain by leaf disk bioassay; assay type: functional; details: foliar
Myzus persicae [12] = experiment: Resistance index, ratio of LC50 for drug resistant Myzus persicae R-4013A (green peach aphid) to LC50 for Myzus persicae S-USIL; assay type: functional
Myzus persicae [13] = experiment: Insecticidal activity against Myzus persicae (green peach aphid) infested UV irradiated leaves of pepper plant exposed to compound at 124 ppm assessed as insect control efficacy post 7 days UV exposure relative to untreated control; assay type: functional
Procedure, shortened: (§1)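 Aphid control on treated UV-exposed pepper leaves scored 3 days after infestation; four replicates per treatment and time point.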

[14] = Stability assessed as half life for photolysis in UV chamber at 1000 ppm by HPLC method; assay type: physicochemical
Myzus persicae [15] = experiment: Insecticidal activity against Myzus persicae S-USIL (green peach aphid) by leaf disk bioassay; assay type: functional; details: foliar
CYP6G1 [16] = experiment: (§2) Drug metabolism in Drosophila melanogaster D.mel-2 cells deficient in CYP6G1 assessed as drug recovery measured 24 hr post dose by HPLC method; assay type: ADME; details: D.mel-2 cells deficient in CYP6G1, read-out: Drug recovery
Bemisia tabaci [17] = experiment: Resistance index, ratio of LC50 for rothamsted-resistant Bemisia tabaci Q-biotype R-4971BT9 (sweet potato whitefly) to LC50 for Bemisia tabaci S-4971BT1; assay type: functional
Myzus persicae [18] = experiment: Insecticidal activity against Myzus persicae (green peach aphid) DAS lab strain by leaf disk bioassay; assay type: functional; details: foliar
Bemisia tabaci [19] = experiment: Insecticidal activity against DAS-susceptible Bemisia tabaci S-4971BT1 (sweet potato whitefly) by leaf disk bioassay; assay type: functional; details: S-4971BT1, foliar
Bemisia tabaci [20] = experiment: Insecticidal activity against DAS insecticide-resistant Bemisia tabaci B-biotype R-PBI (sweet potato whitefly) by leaf disk bioassay; assay type: functional; details: foliar
Bemisia tabaci [21] = experiment: Resistance index, ratio of LC50 for rothamsted-resistant Bemisia tabaci Q-biotype R-CHLORAKA (sweet potato whitefly) to LC50 for Bemisia tabaci SUD-S; assay type: functional
Myzus persicae [22] = experiment: Insecticidal activity against Myzus persicae (green peach aphid) infested UV irradiated leaves of pepper plant exposed to compound at 124 ppm assessed as insect control efficacy post 3 days UV exposure relative to untreated control; assay type: functional; procedure, shortened: as §1
Myzus persicae [23] = experiment: Insecticidal activity against Myzus persicae (green peach aphid) infested UV irradiated leaves of pepper plant exposed to compound at 124 ppm assessed as insect control efficacy post 0 day UV exposure relative to untreated control; assay type: functional; procedure, shortened: as §1
Aphis gossypii = experiment: Insecticidal activity against Aphis gossypii (cotton aphid) DAS lab strain by leaf disk bioassay; assay type: functional; details: foliar
CYP6G1 [24] = experiment: Drug metabolism in Drosophila melanogaster D.mel-2 cells over-expressing in CYP6G1 assessed as drug recovery measured 24 hr post dose by HPLC method; assay type: ADME; details: D.mel-2 cells over-expressing CYP6G1, read-out: Drug recovery
[25] = as §2; assay type: ADME; details: 24 h

Row | Structure (SMILES) | LC50 (Bemisia tabaci [1]) [µg/mL] | LC50 (Bemisia tabaci [2]) [µg/mL] | Activity (Drosophila melanogaster) | LC50 (Myzus persicae [3]) [µg/mL] | LC50 (Bemisia tabaci [4]) [µg/mL] | LC50 (Bemisia tabaci [6]) [µg/mL] | LC50 (Bemisia tabaci [7]) [µg/mL] | RatioLC50 (Bemisia tabaci [8]) | LC50 (Bemisia tabaci [9]) [µg/mL] | RatioLC50 (Bemisia tabaci [10]) | LC50 (Bemisia tabaci [11]) [µg/mL] | RatioLC50 (Myzus persicae [12]) | Efficacy (Myzus persicae [13]) [%] | half-life at 1000 ppm [14] [h] | LC50 (Myzus persicae [15]) [µg/mL] | remaining at 24 h (CYP6G1 [16]) [%] | LC50 (Myzus persicae [18]) [µg/mL] | RatioLC50 (Bemisia tabaci [21]) | LC50 (Aphis gossypii) [µg/mL] | remaining at 24 h (CYP6G1 [24]) [%] | further results
1 | CC(c1ccc(C(F)(F)F)nc1)S(C)(=O)=NC#N (configuration not stated) [SULFOXAFLOR] | 5 (≈ 18 µM) | 0.85 (≈ 3.07 µM) | Active | 1.52 (≈ 5.48 µM) | 28 (≈ 101 µM) | 18 (≈ 64.9 µM) | 1.8 (≈ 6.49 µM) | 2.3 | 39 (≈ 141 µM) | 1.6 | 2.8 (≈ 10.1 µM) | 0.37 | 90 | 88 | 4.13 (≈ 14.9 µM) | 105 | 0.074 (≈ 0.267 µM) | 2.8 | 0.2 (≈ 0.721 µM) | 108 | Activity (Myzus persicae [5]): Active; RatioLC50 (Bemisia tabaci [17]): 2.2; LC50 (Bemisia tabaci [19]): 18 µg/mL (≈ 64.9 µM); LC50 (Bemisia tabaci [20]): 6.4 µg/mL (≈ 23.1 µM); Efficacy (Myzus persicae [22]): 100%; Efficacy (Myzus persicae [23]): 100%
2 | O=[N+]([O-])/N=C1\NCCN1Cc1ccc(Cl)nc1 [IMIDACLOPRID] | > 1000 | 0.37 (≈ 1.45 µM) | Active | 15.3 (≈ 59.8 µM) | > 1000 | 4.4 (≈ 17.2 µM) | 1.23 (≈ 4.81 µM) | 870 | 4500 (≈ 17600 µM) | >230 | 0.2 (≈ 0.782 µM) | 17.1 | 21 |  | 0.896 (≈ 3.5 µM) |  | 0.09 (≈ 0.352 µM) | >833 | 7.8 (≈ 30.5 µM) |  | RatioLC50 (Bemisia tabaci [17]): 1022; LC50 (Bemisia tabaci [19]): 4.4 µg/mL (≈ 17.2 µM); LC50 (Bemisia tabaci [20]): 174 µg/mL (≈ 681 µM); Efficacy (Myzus persicae [22]): 42%; Efficacy (Myzus persicae [23]): 100%
3 | O=[N+]([O-])NC1=NCCN1Cc1ccc(Cl)nc1 [IMIDACLOPRID] |  |  |  |  |  |  |  |  |  |  |  |  |  | 7 |  | 115 |  |  |  | 4.5 | 
4 | C/C(=N\C#N)N(C)Cc1ccc(Cl)nc1 [ACETAMIPRID] |  |  |  |  |  |  |  |  |  |  |  |  |  |  |  |  |  |  |  | 0 | Drug recovery [25]: 122.7%
5 | CC(c1ccc(Cl)nc1)S(C)(=O)=NC#N (configuration not stated) | 13.2 (≈ 54.2 µM) | 0.29 (≈ 1.19 µM) |  | 12.5 (≈ 51.3 µM) |  |  | 4.48 (≈ 18.4 µM) |  |  |  |  | 0.2 |  |  | 62.3 (≈ 256 µM) |  | 0.374 (≈ 1.53 µM) | 2.9 | 3 (≈ 12.3 µM) |  | 
